Measured values published in article PMC3944078 (ACS chemical biology, 2013).
Like-named read-outs stand apart in the source and are kept apart here.

Tests used:
MBP [1] = biological target: T1, MBP (Escherichia coli, UniProt P0AEX9); test: CARS with MBP, SO fluorescence, 96-well; format: binding, E. coli; settings: for Change in SO fluorescence in the presence of MBP: negative controls, 0–1 mM
myoc-OLF [2] = biological target: T2, myoc-OLF (Homo sapiens, UniProt Q99972); test: CARS with myoc-OLF, TMAO dose-dependent SO fluorescence, 96-well; format: binding; settings: 1 µM myoc-OLF, 0.6 M GdnHCl
T2 sequence (Q99972 244-503 limits assumed): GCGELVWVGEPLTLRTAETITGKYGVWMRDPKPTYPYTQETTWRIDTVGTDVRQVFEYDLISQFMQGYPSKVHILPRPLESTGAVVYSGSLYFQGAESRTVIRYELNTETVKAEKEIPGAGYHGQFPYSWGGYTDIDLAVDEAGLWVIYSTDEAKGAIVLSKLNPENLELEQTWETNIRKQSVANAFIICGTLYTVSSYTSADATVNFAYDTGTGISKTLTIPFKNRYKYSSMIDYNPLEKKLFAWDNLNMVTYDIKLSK
Method in brief: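 myoc-OLF was expressed as a Factor Xa-cleavable MBP fusion and purified. TMAO was titrated at 0−1 M, and protein was added last, just before fluorescence readings. The signal window was the SO fluorescence difference with versus without 1 M TMAO.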

myoc-OLF [3] = biological target: T2, myoc-OLF; test: Differential scanning fluorimetry; format: binding; settings: DSF; hits at concentrations used for screening
myoc-OLF [4] = biological target: T2, myoc-OLF; test: SPR binding to immobilized myoc-OLF; settings: for Binding mode by SPR: sensorgram inspection
[5] = Solubility behavior under SPR conditions; format: physicochemical
myoc-OLF [6] = biological target: T2, myoc-OLF; test: myoc-OLF amyloid fibrillization assay; format: biochemical; settings: for myoc-OLF fibrillization (ThT fluorescence): ~3 d, 96-well format; for Fibrils/deposits by AFM: after fibrillization assay
[7] = test system: HEK-cell line stably expressing I477N-mutant myocilin; test: Mutant myocilin cellular secretion assay; format: cell-based; settings: 20, 100, 200 µM compound, 24 h, immunoblotting of media
Solubility in cell media = format: physicochemical; settings: addition to cell media
[8] = test system: HEK-cell line stably expressing I477N-mutant myocilin; test: Cellular toxicity profile; format: cell-based; settings: up to 200 µM
MBP [9] = biological target: T1, MBP; test: DSF thermal stability of MBP with ligands; format: binding, E. coli; settings: 1 µM MBP, 1mM ligand
E. coli MBP = settings: MBP ligand; cited from earlier work
[10] = standard SPR conditions, compounds dissolved in 5% DMSO
[11] = standard SPR conditions, 5% DMSO

## O=S(=O)(F)Cc1ccccc1 [PMSF]
MBP [1]
  Change in SO fluorescence in the presence of MBP: Neither

## C[N+](C)(C)[O-] [TMAO, trimethylamine-N-oxide]
myoc-OLF [2]
  Concentration by which the decrease in SO fluorescence levels off: ≤ 1 M

## O=C(Nc1ccc([N+](=O)[O-])cc1Cl)c1cc(Cl)ccc1O [Niclosamide]
myoc-OLF [3]
  ΔTm: 0.0 ± 0.2 °C
myoc-OLF [4]
  Binding mode by SPR: failed to elicit an interpretable response
myoc-OLF [4]; [10]
  Kd from SPR: no detectable binding ^d
[5]; [11]
  Solubility behavior: poor solubility behavior

## O=c1c(O)c(-c2cc(O)c(O)c(O)c2)oc2cc(O)cc(O)c12 [Myricetin]
myoc-OLF [3]
  ΔTm: 1.7 ± 0.0 °C
myoc-OLF [4]
  Binding mode by SPR: bind non-specifically
myoc-OLF [4]; [10]
  Kd from SPR: linear dose-response

## O=c1c(O)c(-c2ccc(O)cc2O)oc2cc(O)cc(O)c12 [Morin]
myoc-OLF [3]
  ΔTm: −0.4 ± 0.4 °C
myoc-OLF [4]
  Binding mode by SPR: non-stoichiometric binders
myoc-OLF [4]; with surfactant P-20 in buffer solution
  Kd from SPR: weak sigmoidal response ^c, ^d
[5]; [11]
  Solubility behavior: poor solubility behavior

## O=C(/C=C/c1ccc(O)cc1)c1ccc(O)cc1O [Isoliquiritigenin]
myoc-OLF [4]
  Binding mode by SPR: bind non-specifically
myoc-OLF [4]; [10]
  Kd from SPR: linear dose-response

## O=C1Nc2ccccc2C1=Cc1cc(Br)c(O)c(Br)c1 [G5]
myoc-OLF [6]
  myoc-OLF fibrillization (ThT fluorescence): potent fibril inhibition
[7]
  Secretion of I477N-mutant myocilin: increased I477N-mutant myocilin secretion in a dose-dependent manner
Solubility in cell media
  Solubility in cell media: adequate solubility
[8]
  Cellular toxicity profile: adequate

## O=c1cc(-c2ccccc2)oc2c(O)c(O)ccc12 [A1, 7,8-dihydroxyflavone]
myoc-OLF [6]
  myoc-OLF fibrillization (ThT fluorescence): dose-dependent decrease in myoc-OLF fibrilization
[7]
  Secretion of I477N-mutant myocilin: increased I477N-mutant myocilin secretion in a dose-dependent manner
Solubility in cell media
  Solubility in cell media: adequate solubility
[8]
  Cellular toxicity profile: adequate

## O=C(CCc1ccc(O)cc1)c1c(O)cc(O)cc1O [Phloretin]
myoc-OLF [3]
  ΔTm: 1.2 ± 0.0 °C
myoc-OLF [4]
  Binding mode by SPR: bind non-specifically
myoc-OLF [4]; [10]
  Kd from SPR: linear dose-response

## NC(=O)CI [iodoacetamide]
MBP [1]
  Change in SO fluorescence in the presence of MBP: Neither

## O=C1Nc2ccc(I)cc2C1=Cc1cc(Br)c(O)c(Br)c1 [GW5074, 3-(3,5-dibromo-4-hydroxybenzylidine-5-iodo-1,3-dihydro-indol-2-one)]
myoc-OLF [3]
  ΔTm: 0.2 ± 0.0 °C
myoc-OLF [4]; read-out: Kd from SPR, standard SPR conditions, compounds dissolved in 5% DMSO
  Kd: 33.5 ± 20.9 µM
myoc-OLF [6]
  Fibrils/deposits by AFM: no fibrils apparent
  myoc-OLF fibrillization (ThT fluorescence): decreased myoc-OLF fibrillization in a dose-dependent manner
[5]; [11]
  Solubility behavior: poor solubility behavior
Solubility in cell media
  Solubility in cell media: precipitated upon addition to the cell media

## CC(C)(C)c1cc(/C=C(\C#N)C(N)=S)cc(C(C)(C)C)c1O [Tyrphostin AG 879]
myoc-OLF [3]
  ΔTm: −0.8 ± 0.0 °C
myoc-OLF [4]; read-out: Kd from SPR, with surfactant P-20 in buffer solution
  Kd: 38.6 ± 12.7 µM
myoc-OLF [4]; surfactant P-20 present in SPR buffer
  Binding stoichiometry from SPR: stoichiometric binding
[5]
  Solubility behavior: poor solubility behavior

## O=C(O)C1=CC(=C(c2ccc(O)c(C(=O)O)c2)c2ccc(O)c(C(=O)O)c2)C=CC1=O [Aurintricarboxilic acid, Aurintricarboxylic acid]
myoc-OLF [3]
  ΔTm: 0.3 ± 0.2 °C
myoc-OLF [4]
  Kd: 17.1 ± 9.6 µM
myoc-OLF [6]
  Fibrils/deposits by AFM: high levels of deposits similar to vehicle control
  myoc-OLF fibrillization (ThT fluorescence): increase in ThT fluorescence

## OC[C@@H](O)[C@@H](O[C@H]1O[C@H](CO)[C@@H](O)[C@H](O)[C@H]1O)[C@H](O)[C@@H](O)CO [maltitol]
MBP [9]
  Change in melting temperature (ITm): 0.9 K
MBP [1]; 2 µM MBP, 0.6 M GdnHCl
  Concentration by which a decrease in SO fluorescence was seen: ~ 10 µM
E. coli MBP
  Kd: 50 µM

## CC(=O)c1c(O)c(C)c(O)c(Cc2c(O)c3c(c(C(=O)/C=C/c4ccccc4)c2O)OC(C)(C)C=C3)c1O [Rottlerin]
myoc-OLF [4]
  Kd: 30.1 ± 0.6 µM
  Binding mode by SPR: promiscuous binder

## O=c1cc(-c2ccc(O)cc2)oc2cc(O)cc(O)c12 [Apigenin, 4’,5,7-trihydroxyflavone]
myoc-OLF [3]
  ΔTm: −0.3 ± 0.2 °C
myoc-OLF [6]
  Fibrils/deposits by AFM: no fibrils apparent
  myoc-OLF fibrillization (ThT fluorescence): decreased myoc-OLF fibrillization in a dose-dependent manner
Solubility in cell media
  Solubility in cell media: precipitated upon addition to the cell media

## Oc1cc(O)cc(/C=C/c2ccc(O)c(O)c2)c1 [Piceatannol]
myoc-OLF [3]
  ΔTm: −0.4 ± 0.1 °C
myoc-OLF [4]
  Binding mode by SPR: non-stoichiometric binders
myoc-OLF [4]; [10]
  Kd from SPR: sigmoidal dose-response

## OC[C@H]1O[C@H](O[C@H]2[C@H](O)[C@@H](O)C(O)O[C@@H]2CO)[C@H](O)[C@@H](O)[C@@H]1O (mixture of isomers) [Maltose, maltose]
MBP [9]
  Change in melting temperature (ITm): 10 K
MBP [1]; at low micromolar concentrations, 2 µM MBP, 0.6 M GdnHCl
  Decrease in SO fluorescence intensity: 50%
E. coli MBP
  Kd: 1 µM

## OC[C@H]1O[C@H](O[C@H]2[C@H](O)[C@@H](O)[C@@H](O[C@H]3[C@H](O)[C@@H](O)[C@@H](O[C@H]4[C@H](O)[C@@H](O)C(O)O[C@@H]4CO)O[C@@H]3CO)O[C@@H]2CO)[C@H](O)[C@@H](O)[C@@H]1O (stereo partly drawn) [maltotetraose]
MBP [9]
  Change in melting temperature (ITm): 10 K
